Results reported in ChEMBL document CHEMBL4411287, “Discovery and optimization of a series of 3-substituted indazole derivatives as multi-target kinase inhibitors for the treatment of lung squamous cell carcinoma” (Eur J Med Chem, 2019).

Columns and labels:
[1] = biological target: T1, Discoidin domain-containing receptor 2 (Homo sapiens) (UniProt Q16832); test: Inhibition of DDR2 (unknown origin) at 100 nM using poly (Glu, Tyr) 4:1 substrate after 60 mins by ELISA relative to control
T1 sequence (whole entry): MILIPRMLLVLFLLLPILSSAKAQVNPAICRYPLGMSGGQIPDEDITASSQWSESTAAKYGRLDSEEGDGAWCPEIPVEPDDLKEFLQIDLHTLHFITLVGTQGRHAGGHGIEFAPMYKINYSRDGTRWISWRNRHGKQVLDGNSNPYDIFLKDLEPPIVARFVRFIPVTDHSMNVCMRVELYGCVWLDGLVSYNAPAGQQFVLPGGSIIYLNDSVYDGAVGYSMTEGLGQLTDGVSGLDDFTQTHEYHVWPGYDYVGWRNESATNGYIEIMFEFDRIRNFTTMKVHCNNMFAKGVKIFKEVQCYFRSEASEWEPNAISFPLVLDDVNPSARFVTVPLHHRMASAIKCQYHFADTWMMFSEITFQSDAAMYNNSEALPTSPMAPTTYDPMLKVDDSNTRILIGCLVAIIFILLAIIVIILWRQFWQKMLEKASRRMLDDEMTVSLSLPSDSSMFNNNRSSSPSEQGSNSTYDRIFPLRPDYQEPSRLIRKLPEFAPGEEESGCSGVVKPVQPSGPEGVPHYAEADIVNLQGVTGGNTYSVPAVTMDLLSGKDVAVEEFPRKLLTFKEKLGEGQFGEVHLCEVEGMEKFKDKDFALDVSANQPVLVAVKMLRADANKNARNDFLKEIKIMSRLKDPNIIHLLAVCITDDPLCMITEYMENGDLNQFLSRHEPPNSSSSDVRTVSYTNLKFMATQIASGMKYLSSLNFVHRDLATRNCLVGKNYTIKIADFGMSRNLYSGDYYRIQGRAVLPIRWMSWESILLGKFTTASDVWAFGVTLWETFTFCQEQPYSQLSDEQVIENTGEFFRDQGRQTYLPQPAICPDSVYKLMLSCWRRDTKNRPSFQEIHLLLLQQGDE
Outline: (§1)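 ELISA with purified recombinant DDR2 on poly(Glu,Tyr) 4:1 precoated at 20 µg/mL. 10 µM ATP in HEPES pH 7.4 buffer with MgCl2, MnCl2, Na3VO4 and DTT, 1% DMSO; 60 min at 37 °C. Phosphotyrosine detected by PY99 and HRP anti-mouse IgG with o-phenylenediamine at A490. Inhibition = 1−A490/A490control; two separate experiments.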

[2] = biological target: T2, Discoidin domain-containing receptor 2 (Homo sapiens, UniProt Q16832); test: Inhibition of DDR2 (unknown origin) using poly (Glu, Tyr) 4:1 substrate after 60 mins by ELISA
T2 sequence (Q16832 whole entry): T1 sequence (whole entry)

KG-1 = test: Antiproliferative activity against human KG1 cells after 72 hrs by CCK8 assay; details: KG-1, 72 h
NCI-H2286 [3] = test: Antiproliferative activity against human NCI-H2286 cells after 72 hrs by CCK8 assay; details: NCI-H2286, 72 h
[4] = biological target: T1, Discoidin domain-containing receptor 2 (Homo sapiens); test: Inhibition of DDR2 (unknown origin) at 1000 nM using poly (Glu, Tyr) 4:1 substrate after 60 mins by ELISA relative to control; outline: as §1
NCI-H2286 [5] = test: Antiproliferative activity against human NCI-H2286 cells at 100 nM after 72 hrs by CCK8 assay relative to control; type: functional
[6] = AUC (0 to t) in ICR(CD-1) mouse at 10 mg/kg, po administered via gavage by triple quadrupole mass spectrometric analysis; type: ADME, organism-based; details: in vivo
Outline: (§2)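 Oral gavage at 1 mg/mL in 1% Tween80/water to male ICR mice (18-22 g, n=3). Plasma sampled at 0.25, 0.5, 1, 2, 4, 8 and 24 h, protein precipitated with methanol:acetonitrile (1:1) containing internal standard, and quantified by UPLC-triple quadrupole MS. AUC and MRT were taken from per-animal time-concentration curves. Cmax is the maximum plasma level and Tmax the time to reach it.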

[7] = AUC (0 to infinity) in ICR(CD-1) mouse at 10 mg/kg, po administered via gavage by triple quadrupole mass spectrometric analysis; type: ADME, organism-based; parameters: dose 10 mg/kg, route oral, time infinity; details: in vivo; outline: as §2
[8] = Tmax in ICR(CD-1) mouse at 10 mg/kg, po administered via gavage by triple quadrupole mass spectrometric analysis; type: ADME, organism-based; details: in vivo
Outline: (§3)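 Dosed by gavage at 1 mg/mL in 1% Tween80/water to male ICR mice, 18-22 g, n=3. Blood taken at 0.25, 0.5, 1, 2, 4, 8 and 24 h. Plasma precipitated with methanol:acetonitrile (1:1) containing internal standard, then UPLC-MS/MS on a C18 column with an ammonium acetate/formic acid–acetonitrile gradient. Tmax read directly from the data; MRT calculated per animal from concentration–time curves.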

[9] = Half life in ICR(CD-1) mouse at 10 mg/kg, po administered via gavage by triple quadrupole mass spectrometric analysis; type: ADME, organism-based; details: in vivo; outline: as §2
[10] = MRT in ICR(CD-1) mouse at 10 mg/kg, po administered via gavage by triple quadrupole mass spectrometric analysis; type: ADME, organism-based; details: in vivo; outline: as §3
[11] = Cmax in ICR(CD-1) mouse at 10 mg/kg, po administered via gavage by triple quadrupole mass spectrometric analysis; type: ADME, organism-based; parameters: dose 10 mg/kg, route oral; details: in vivo; outline: as §2

| inhibition [1] | IC50 [2] | SMILES | IC50 (KG-1) | also measured |
| --- | --- | --- | --- | --- |
| 23.2% |  | Cc1ccc(C(=O)NCc2cccc(N3CCN(C)CC3)c2)cc1-c1ccc2cn[nH]c2c1 |  |  |
|  | 64.3 nM | O=C(Nc1ccc(F)c(-c2ccc3cn[nH]c3c2)c1)c1cccc(C(F)(F)F)c1 |  |  |
|  | 6.7 nM | Cc1ccc(C(=O)Nc2ccc(CN3CCN(C)CC3)cc2)cc1-c1ccc2cn[nH]c2c1 |  |  |
|  | 2.7 nM | Cc1ccc(C(=O)Nc2cccc(C(F)(F)F)c2)cc1-c1ccc2c(-c3cnn(CC(=O)N(C)C)c3)n[nH]c2c1 | 441 nM | IC50 (NCI-H2286 [3]): > 1000 nM |
|  | 9.5 nM | O=C(Nc1ccc(Cl)c(-c2ccc3cn[nH]c3c2)c1)c1cccc(C(F)(F)F)c1 |  |  |
| 13.1% |  | Nc1n[nH]c2ccc(-c3cccc(NC(=O)c4cccc(C(F)(F)F)c4)c3)cc12 |  | inhibition [4]: 35.9% |
|  | 2.9 nM | Cc1ccc(C(=O)Nc2cccc(C(F)(F)F)c2)cc1-c1ccc2c(-c3cnn(CCO)c3)n[nH]c2c1 | 174 nM | Activity (NCI-H2286 [5]): 35% |
| 22.8% |  | Nc1n[nH]c2cc(-c3cccc(NC(=O)c4cccc(C(F)(F)F)c4)c3)ccc12 |  | inhibition [4]: 24.8% |
|  | 6.5 nM | Cc1ccc(C(=O)Nc2cccc(C(F)(F)F)c2)cc1-c1ccc2c(-c3ccc(C(=O)N4CCN(C)CC4)cc3)n[nH]c2c1 | 300 nM | Activity (NCI-H2286 [5]): 45% |
| 37.3% |  | Cc1ccc(C(=O)Nc2cccc(N3CCN(C)CC3)c2)cc1-c1ccc2cn[nH]c2c1 |  |  |
|  | 2.7 nM | Cc1ccc(C(=O)Nc2cccc(C(C)(C)C#N)c2)cc1-c1ccc2cn[nH]c2c1 |  |  |
|  | 5.5 nM | Cc1ccc(NC(=O)c2cccc(C(F)(F)F)c2)cc1-c1ccc2cn[nH]c2c1 |  |  |
|  | 1.2 nM | Cc1ccc(C(=O)Nc2cccc(C(C)C)c2)cc1-c1ccc2cn[nH]c2c1 |  |  |
|  | 5.2 nM | Cc1ccc(C(=O)Nc2cccc(C(F)(F)F)c2)cc1-c1ccc2c(-c3cnn(C4CCCCO4)c3)n[nH]c2c1 (stereo unspecified) | 121 nM | Activity (NCI-H2286 [5]): 45% |
|  | 3.7 nM | Cc1ccc(C(=O)Nc2cccc(C(F)(F)F)c2)cc1-c1ccc2c(-c3cnn(CC(C)O)c3)n[nH]c2c1 (stereo unspecified) | 339 nM | AUC(0-t) [6]: 324 ng·h/mL; AUC(0-inf) [7]: 334 ng·h/mL; Tmax [8]: 15 min; IC50 (NCI-H2286 [3]): 196 nM; half-life [9]: 45 min; MRT [10]: 82.2 min; Cmax [11]: 202 ng/mL |
| 7.6% |  | Cn1ncc2ccc(-c3cccc(NC(=O)c4cccc(C(F)(F)F)c4)c3)cc21 |  | inhibition [4]: 29.8% |
|  | 7 nM | Cc1ccc(C(=O)Nc2cc(CN3CCN(C4CCCC4)CC3)cc(C(F)(F)F)c2)cc1-c1ccc2cn[nH]c2c1 |  |  |
| 27.4% |  | Cc1cc(NC(=O)c2cccc(C(F)(F)F)c2)cc(-c2ccc3cn[nH]c3c2)c1 |  |  |
|  | 3.9 nM | CCN1CCN(Cc2cc(NC(=O)c3ccc(C)c(-c4ccc5cn[nH]c5c4)c3)cc(C(F)(F)F)c2)CC1 |  |  |
|  | 2.6 nM | CCn1cc(-c2n[nH]c3cc(-c4cc(C(=O)Nc5cccc(C(F)(F)F)c5)ccc4C)ccc23)cn1 | 257 nM | IC50 (NCI-H2286 [3]): 19.8 nM |
